We go through 25 compounds from ChEMBL document CHEMBL1131110, “Deoxyadenosine bisphosphate derivatives as potent antagonists at P2Y1 receptors” (J Med Chem, 1998).

Test [1] deals with T1, P2Y purinoceptor 1 (Meleagris gallopavo, UniProt P49652). Kind of test: Antagonist activity at P2Y1 receptor measured as capacity to inhibit 50% of phospholipase C stimulation elicited by 10 nM 2-MeSATP. Type of test: functional. The method, boiled down: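 Ghosts are incubated 5 min at 30 °C with 10 nM 2-MeSATP plus graded analogue concentrations. [3H]inositol phosphates are separated by anion exchange. Maximal inhibition is 100 minus residual stimulation at the top concentration. Each curve was run at least 3 times in duplicate or triplicate.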
T1 sequence (P49652 whole entry): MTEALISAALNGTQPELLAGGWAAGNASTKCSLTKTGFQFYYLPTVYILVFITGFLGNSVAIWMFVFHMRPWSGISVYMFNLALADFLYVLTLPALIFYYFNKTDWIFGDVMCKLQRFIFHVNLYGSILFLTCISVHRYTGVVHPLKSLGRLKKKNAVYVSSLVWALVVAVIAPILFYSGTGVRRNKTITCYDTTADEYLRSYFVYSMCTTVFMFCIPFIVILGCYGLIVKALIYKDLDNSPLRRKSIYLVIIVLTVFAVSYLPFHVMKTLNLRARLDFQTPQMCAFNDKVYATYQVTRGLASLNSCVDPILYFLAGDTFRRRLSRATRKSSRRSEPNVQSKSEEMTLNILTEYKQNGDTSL

The target in test [2] is T1, P2Y purinoceptor 1. Kind of test: Agonist activity at P2Y1 receptor measured as capacity to stimulate 50% phospholipase C in turkey erythrocyte membranes. The format is functional, cell membranes. The method, boiled down: (§1)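 Turkey erythrocytes labelled with 2-[3H]myo-inositol in inositol-free DMEM for 18–24 h at 37 °C, 5% CO2. Ghosts made by hypotonic lysis. Labelled ghosts (~175 μg protein) incubated 5 min at 30 °C with 1 μM GTPγS and test nucleotide at pH 7.0 (HEPES, KCl, CaCl2, MgSO4, EGTA). Total [3H]inositol phosphates measured by anion-exchange chromatography. EC50 from four-parameter logistic fit. Efficacy is relative to a maximal 2-MeSATP response in the same experiment.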

Test [3] concerns the target P2Y purinoceptor 1 (Meleagris gallopavo) (UniProt P49652). In words: Agonist activity at P2Y1 receptor measured as capacity to stimulate phospholipase C in turkey erythrocyte membranes. Type of test: functional, cell membranes. The method, boiled down:
as §1

Test [4] has the same target. In words: Antagonist activity at P2Y1 receptor measured as capacity to inhibit phospholipase C stimulation elicited by 10 nM 2-MeSATP. The format is functional. Put shortly:
(§2)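 The PLC assay uses [3H]inositol-labelled turkey erythrocyte ghosts (~175 μg protein) in HEPES buffer, pH 7.0, with 1 μM GTPγS. Ghosts are incubated 5 min at 30 °C with 10 nM 2-MeSATP plus graded analogue concentrations. [3H]inositol phosphates are separated by anion exchange. IC50 is the concentration inhibiting 50% of the 2-MeSATP response. Maximal inhibition is 100 minus residual stimulation at the top concentration. Each curve was run at least 3 times in duplicate or triplicate.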

For test [5] the target is unchanged. Kind of test: Agonist activity at P2Y1 receptor measured as capacity to stimulate phospholipase C in turkey erythrocyte membranes; NE=No effect. Type of test: functional, cell membranes. Put shortly: as §1
Test [6] has the same target. Kind of test: Antagonist activity at P2Y1 receptor measured as capacity to inhibit phospholipase C stimulation elicited by 10 nM 2-MeSATP; Small inhibition at 30-100 uM. The format is functional. Particulars: filed as antagonist. The method, boiled down: as §2
The target is the same in test [7]. In words: Antagonist activity at P2Y1 receptor measured as capacity to inhibit phospholipase C stimulation elicited by 10 nM 2-MeSATP; NE=No effect. The format is functional. The method, boiled down:
as §2

For test [8] the target is unchanged. In words: Antagonist activity at P2Y1 receptor measured as capacity to inhibit phospholipase C stimulation elicited by 10 nM 2-MeSATP; No effect or small inhibition. Type of test: functional. The method, boiled down: as §2
Test [9] shares this target. Kind of test: Agonist activity at P2Y1 receptor measured as capacity to stimulate phospholipase C in turkey erythrocyte membranes; No effect or small inhibition. The format is functional, cell membranes. Put shortly:
as §1

Each structure is given as a SMILES string. Activity calls are given as the source filed them. No cut-off for these calls is given here.

Sequence of P2Y purinoceptor 1 (Meleagris gallopavo) (P49652 whole entry): as above

On to `Nc1ncnc2c1ncn2[C@H]1C[C@H](OP(=O)(O)O)[C@@H](COP(=O)(O)O)O1`, for which the concentration for half-maximal inhibition (IC50) (commonly the concentration that gives 50% inhibition) in test [1] came out at 5.76 µM. Further, in [2], the EC50 (commonly the concentration at which the effect is half-maximal) is 6.26 µM. In [3], this compound displayed a Max increase of 12%. This compound showed a Max inhibition in [4] of 87%.

In test [3], `Nc1ncnc2c1ncn2[C@@H]1O[C@H](COP(=O)(O)O)[C@H]2OP(=O)(O)O[C@H]21` yielded a Max increase of 43%. In test [4], this compound came in with a Max inhibition of 73%.

With `CCNc1ncnc2c1ncn2[C@H]1C[C@H](OP(=O)(O)O)[C@@H](COP(=O)(O)O)O1`, the Max increase entry in test [5] is “inactive”. For the same compound, the IC50 in test [1] is 1.08 µM. In [4], the Max inhibition is 100%.

Regarding `Nc1ncnc2c1ncn2[C@@H]1O[C@H](COP(=O)(O)O)[C@H]2O[P@](=O)(O)O[C@H]21`, 12.7 µM corresponded to half-maximal inhibition in [1] (IC50). This compound came in with an EC50 in test [2] of 40.9 µM.

As to `O=c1[nH]cnc2c1ncn2[C@H]1C[C@H](OP(=O)(O)O)[C@@H](COP(=O)(O)O)O1`, in test [6], the Max inhibition result was “Partial antagonist”. Further, the Max increase result in [5] is “inactive”.

On to `CNc1ncnc2c1ncn2C1OC(COP(=O)(O)O)CC1OP(=O)(O)O` (stereo not given), for which the midpoint of inhibition in test [1], the IC50, lay at 0.324 µM. The compound further came in with a Max increase in test [3] of 13%. In [4], this compound yielded a Max inhibition of 90%.

As for `Nc1ncnc2c1ncn2C1O[C@H](COP(=O)(O)OP(=O)(O)OC2O[C@H](CO)[C@@H](O)[C@H]2O)[C@@H](O)[C@H]1OP(=O)(O)O` (stereo not given in full), in test [1], the half-inhibitory concentration (IC50) is > 100 µM. Further, in test [2], the EC50 is > 100 µM. Further, the Max increase in [3] was 50%. In test [4], this compound registered a Max inhibition of 50%.

Consider `NCCCCCCNc1ncnc2c1ncn2[C@@H]1O[C@H](COP(=O)(O)O)[C@@H](O)[C@H]1OP(=O)(O)O`, for which the Max increase entry in test [5] is “inactive”. In test [7], the Max inhibition entry is “inactive”.

Take `CCCNc1ncnc2c1ncn2[C@H]1C[C@H](OP(=O)(O)O)[C@@H](COP(=O)(O)O)O1`: the Max inhibition result in [6] is “Partial antagonist”. Besides, the Max increase result in [5] was “inactive”.

On to `O=P(O)(O)OC[C@H]1O[C@@H](n2cnc3c2ncn2ccnc32)C[C@@H]1OP(=O)(O)O`, for which the Max increase entry in [5] is “inactive”. For the same compound, in test [7], the Max inhibition result is “inactive”.

Take `O=C(Nc1ncnc2c1ncn2[C@H]1C[C@H](OP(=O)(O)O)[C@@H](COP(=O)(O)O)O1)c1ccccc1`: in test [5], the Max increase result was “inactive”. Besides, in [7], the Max inhibition entry was “inactive”.

Regarding `CSc1nc(N)c2ncn([C@H]3C[C@H](OP(=O)(O)O)[C@@H](COP(=O)(O)O)O3)c2n1`, half-maximal inhibition in test [1] (IC50) required 2.11 µM. Further, in test [2], it took 0.55 µM to reach a half-maximal effect (EC50). The compound also showed a Max increase in test [3] of 22%. The compound also gave a Max inhibition in [4] of 77%.

In test [1], `CC(C)(COP(=O)(O)OP(=O)(O)OC[C@H]1O[C@@H](n2cnc3c(N)ncnc32)[C@H](OP(=O)(O)O)[C@@H]1O)C(O)C(=O)NCCC(=O)NCCS` (stereo not given in full) returned an IC50 of 73 µM. Also, the EC50 in test [2] was > 100 µM. The compound also yielded a Max increase in [3] of 43%. Also, the Max inhibition in test [4] is 72%.

In the case of `Nc1ncnc2c1ncn2C1OC(CCl)CC1OP(=O)(O)O` (stereo not given), the Max increase result in [5] is “inactive”. The Max inhibition entry in [7] is “inactive”.

As for `CO[C@@H]1[C@H](OP(=O)(O)O)[C@@H](COP(=O)(O)O)O[C@H]1n1cnc2c(N)ncnc21`, the IC50 in [1] stood at 12.4 µM. A half-maximal effect in test [2] (EC50) was put at 12.9 µM. In [3], the Max increase amounted to 35%. This compound also displayed a Max inhibition in [4] of 65%.

For the compound `Nc1ncnc2c1nc(Br)n2[C@H]1C[C@H](OP(=O)(O)O)[C@@H](COP(=O)(O)O)O1`, in [5], the Max increase result is “inactive”. In test [1], the midpoint of inhibition, the IC50, lay at 36.7 µM. In [4], this compound displayed a Max inhibition of 100%.

As to `CSc1ncnc2c1ncn2[C@H]1C[C@H](OP(=O)(O)O)[C@@H](COP(=O)(O)O)O1`, the Max increase result in [5] was “inactive”. In addition, in test [1], the half-maximal inhibitory concentration (IC50) was 29.1 µM. For the same compound, the Max inhibition in test [4] came to 78%.

For the compound `C[n+]1cnc2c(ncn2[C@H]2C[C@H](OP(=O)(O)O)[C@@H](COP(=O)(O)O)O2)c1N`, the Max increase result in [5] was “inactive”. In test [1], this compound had an IC50 of 54.9 µM. Also, in test [4], the Max inhibition came to 100%.

`Nc1ncnc2c1ncn2[C@H]1C[C@H](OP(O)(O)=S)[C@@H](COP(O)(O)=S)O1` had an IC50 in test [1] of 88 µM. Further, in [3], the Max increase was 9%. Further, the Max inhibition in [4] was 91%.

In [1], `Nc1ncnc2c1ncn2C1OC(COP(=O)(O)O)CC1OP(=O)(O)O` (stereo not given) gave an IC50 of 11 µM. In addition, the EC50 in test [2] was found to be 8.33 µM. This compound also yielded a Max increase in [3] of 16%. The compound further had a Max inhibition in test [4] of 81%.

In test [1], `Nc1ncnc2c1ncn2[C@@H]1O[C@H](COP(=O)(O)O)[C@@H](OP(=O)(O)O)[C@H]1O` returned a half-maximal inhibitory concentration (IC50) of 4.19 µM. Besides, the EC50 in [2] stood at 1.28 µM. The compound also gave a Max increase in test [3] of 21%. The same compound showed a Max inhibition in test [4] of 77%.

Compound `Nc1nc(Cl)nc2c1ncn2[C@H]1C[C@H](OP(=O)(O)O)[C@@H](COP(=O)(O)O)O1` gave a concentration for half-maximal inhibition (IC50) in [1] of 2.01 µM. Besides, a half-maximal effect in test [2] (EC50) was put at 0.651 µM. This compound gave a Max increase in test [3] of 19%. In test [4], the Max inhibition came out at 80%.

`Nc1ncnc2c1ncn2[C@@H]1O[C@H](COP(=O)(O)O)[C@@H](O)[C@H]1OP(=O)(O)O` showed a half-inhibitory concentration (IC50) in test [1] of 8.46 µM. In [2], this compound showed an EC50 of 1.37 µM. In [3], this compound came in with a Max increase of 25%. In addition, the Max inhibition in [4] came out at 75%.

Regarding `CN(C)c1ncnc2c1ncn2[C@H]1C[C@H](OP(=O)(O)O)[C@@H](COP(=O)(O)O)O1`, the Max increase result in test [5] was “inactive”. The compound also displayed a half-inhibitory concentration (IC50) in test [1] of 46.7 µM. Also, the Max inhibition in test [4] came out at 70%.

Consider `O=P(O)(O)OC[C@H]1O[C@@H](n2cnc3c(Cl)ncnc32)C[C@@H]1OP(=O)(O)O`, for which, in test [8], the Max inhibition entry was “inactive”. The Max increase result in [9] is “inactive”.
